pKi: −log10 of the molar value. Values belong to the molecule of their own block, whether it stands above or below them. Calls of active or inactive are those of the source. No cut-off for these calls is given here.
Key:
[1] = test system: Mus musculus; assay: Antidepressant activity in mouse assessed as spontaneous locomotor activity 5 to 20 mg/kg; assay type: functional, organism-based
How it was run: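 Swiss albino mice given the forced swim doses ip 30 min before; placed individually in cages and channel crossings counted from 2 to 6 min with a multichannel activity monitor, matching the swim test observation period.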

[2] = test system: Mus musculus; assay: Antidepressant activity in Swiss albino mouse assessed as reduction in immobility time at 5 to 20 mg/kg measured for 4 mins by forced swim test; assay type: functional; design: scale not given: the % may be the effect or the level left; details: dose mg/kg 5-20
How it was run: (§1)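 Porsolt forced swim in male Swiss albino mice. Drugs ip (10 ml/kg; 1% Tween 80 suspension, imipramine in water) 30 min before. Cylinder 25 cm high, 10 cm diameter, 6 cm water at 23–25 °C, 6 min session; immobility scored over final 4 min. 5–10 mice/dose; one-way ANOVA with Bonferroni.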

[3] = test system: Mus musculus; assay: […] activity in ip dosed Swiss albino mouse assessed as inhibition of DOI-induced head twitches administered 20 mins before DOI challenge measured for 20 mins; assay type: functional; details: for ED50: read-out: ID50 (the source's name)
[4] = target: T1, 5-hydroxytryptamine receptor 7 (Homo sapiens, UniProt P34969); assay: Displacement of [3H]5-CT form human cloned 5HT7 receptor expressed in human HEK293 cells by liquid scintillation counter; assay type: cell-based
How it was run: (§2)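 Competition binding. 5-HT1A: rat hippocampus, [3H]-8-OH-DPAT. 5-HT2A: rat cortex, [3H]-ketanserin. D2: rat striatum, [3H]-spiperone. 5-HT6: human receptor stably in HEK293, [3H]-LSD. 5-HT7: human receptor stably in HEK293, [3H]-5-CT. Vacuum filtration on GF/B filters, ice-cold washes, scintillation counting.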

[5] = target: 5-hydroxytryptamine receptor 6 (Homo sapiens, UniProt P50406); assay: Displacement of [3H]-LSD from human full length cloned 5HT6 receptor expressed in human HEK293 cells by liquid scintillation counter; assay type: cell-based; how it was run: as §2
[6] = target: T2, 5-hydroxytryptamine receptor 1A (Rattus norvegicus, UniProt P19327); assay: Displacement of [3H]8-OH-DPAT from rat hippocampus 5-HT1A receptor by liquid scintillation counter; assay type: tissue-based; how it was run: as §2
T2 sequence (P19327 whole entry): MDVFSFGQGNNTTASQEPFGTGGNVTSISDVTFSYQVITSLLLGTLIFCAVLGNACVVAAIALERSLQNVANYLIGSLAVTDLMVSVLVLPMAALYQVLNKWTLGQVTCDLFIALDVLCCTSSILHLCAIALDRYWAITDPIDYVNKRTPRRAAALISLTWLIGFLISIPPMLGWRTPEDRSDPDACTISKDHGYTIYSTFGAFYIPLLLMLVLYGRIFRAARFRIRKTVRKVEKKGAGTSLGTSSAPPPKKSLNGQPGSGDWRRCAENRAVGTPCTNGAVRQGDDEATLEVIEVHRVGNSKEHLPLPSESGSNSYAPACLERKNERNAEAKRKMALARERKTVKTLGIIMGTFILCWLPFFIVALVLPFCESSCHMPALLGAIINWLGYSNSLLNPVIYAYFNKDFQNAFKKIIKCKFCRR

[7] = target: 5-hydroxytryptamine receptor 2A (Rattus norvegicus, UniProt P14842); assay: Displacement of [3H]Ketanserin from rat cortex 5-HT2A receptor by liquid scintillation counter; how it was run: as §2
[8] = test system: Mus musculus; assay: Antipsychotic activity in CD1 mouse assessed as reduction in spontaneous locomotor activity measuring number of crossings at 10 to 30 mg/kg every 5 mins for 1 hr; assay type: functional, organism-based
How it was run: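 Male CD-1 mice; compound or reference ip 30 min before test plus vehicle. After 30 min habituation in individual cages, crossings counted over 1 h, recorded every 5 min; mean ± SEM; one-way ANOVA, Bonferroni.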

[9] = test system: Mus musculus; assay: Antipsychotic activity in CD1 mouse assessed as inhibition of MK-801-induced hyperactivity measuring number of crossings at 5 to 30 mg/kg measured every 5 mins for 1 hr; assay type: functional, organism-based
How it was run: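 Male CD-1 mice; test compound ip 30 min before, MK-801 0.2 mg/kg (in water) ip 15 min before testing. After 30 min habituation, crossings counted for 60 min, recorded every 5 min. 5–10 mice/group; mean ± SEM; one-way ANOVA, Bonferroni versus vehicle + MK-801.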

[10] = test system: Rattus norvegicus; assay: Anxiolytic activity in Wistar rat assessed as increase in Y ambulations at 2.5 mg/kg for 5 mins by general locomotor activity test; assay type: functional, organism-based; design: dose 2.5 mg/kg
[11] = test system: Rattus norvegicus; assay: Anxiolytic activity in Wistar rat assessed as increase in total distance at 2.5 mg/kg for 5 mins by general locomotor activity test; assay type: functional, organism-based; design: dose 2.5 mg/kg
[12] = test system: Rattus norvegicus; assay: Anxiolytic activity in Wistar rat assessed as increase in open arm entries at 10 mg/kg after 5 mins by plus-maze test (reference value: 23.1 +/- […]); assay type: functional
[13] = test system: Rattus norvegicus; assay: Anxiolytic activity in Wistar rat assessed as increase in open arm entries at 5 mg/kg after 5 mins by plus-maze test (reference value: 23.1 +/- […]); assay type: functional
[14] = test system: Rattus norvegicus; assay: Anxiolytic activity in Wistar rat assessed as increase in open arm entries at 2.5 mg/kg after 5 mins by plus-maze test (reference value: 23.1 +/- […]); assay type: functional
[15] = test system: Rattus norvegicus; assay: Anxiolytic activity in Wistar rat assessed as increase in time spent in open arms at 10 mg/kg after 5 mins by plus-maze test (reference value: 7.9 +/- 1.4 %); assay type: functional
[16] = test system: Rattus norvegicus; assay: Anxiolytic activity in Wistar rat assessed as increase in time spent in open arms at 5 mg/kg after 5 mins by plus-maze test (reference value: 7.9 +/- 1.4 %); assay type: functional
[17] = test system: Rattus norvegicus; assay: Anxiolytic activity in Wistar rat assessed as increase in time spent in open arms at 2.5 mg/kg after 5 mins by plus-maze test (reference value: 7.9 +/- 1.4 %); assay type: functional
[18] = test system: Mus musculus; assay: Antidepressant activity in Swiss albino mouse assessed as reduction in immobility time at 20 mg/kg measured for 4 mins by forced swim test; assay type: functional; how it was run: as §1
[19] = test system: Mus musculus; assay: Antidepressant activity in Swiss albino mouse assessed as reduction in immobility time at 10 mg/kg measured for 4 mins by forced swim test; assay type: functional; how it was run: as §1
[20] = test system: Mus musculus; assay: […] activity in Swiss albino mouse assessed as inhibition of apomorphine-induced climbing behavior administered 10 mins before apomorphine challenge measured for 2 mins; assay type: functional
How it was run: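 Male Swiss albino mice; compounds ip in 1% Tween 80 suspension, 10 min before apomorphine 3 mg/kg. Climbing time (2–4 paws on bar wall) recorded for 2 min starting 20 min after apomorphine.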

[21] = target: T1, 5-hydroxytryptamine receptor 7; assay: Antagonist activity at human cloned 5HT7 receptor expressed in human CHO cells assessed as adenylate cyclase activity by cAMP accumulation assay; assay type: functional, cell-based
How it was run: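 CHO cells stably expressing human 5-HT7 receptor; intracellular cAMP (adenylate cyclase) measured, expressed as % of maximal effect of 300 nM serotonin. Compounds tested at 5 concentrations spanning 10^-4–10^-9 in antagonist mode. KB from IC50 by modified Cheng–Prusoff, KB = IC50/(1+A/EC50A), A = reference agonist concentration.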

[22] = target: T3, D(4) dopamine receptor (Homo sapiens) (UniProt P21917); assay: Displacement of [3H]-methylspiperone from human cloned dopamine D4 receptor expressed in HEK293 cells at 10 '-6 M by liquid scintillation counter; assay type: cell-based
T3 sequence (whole entry): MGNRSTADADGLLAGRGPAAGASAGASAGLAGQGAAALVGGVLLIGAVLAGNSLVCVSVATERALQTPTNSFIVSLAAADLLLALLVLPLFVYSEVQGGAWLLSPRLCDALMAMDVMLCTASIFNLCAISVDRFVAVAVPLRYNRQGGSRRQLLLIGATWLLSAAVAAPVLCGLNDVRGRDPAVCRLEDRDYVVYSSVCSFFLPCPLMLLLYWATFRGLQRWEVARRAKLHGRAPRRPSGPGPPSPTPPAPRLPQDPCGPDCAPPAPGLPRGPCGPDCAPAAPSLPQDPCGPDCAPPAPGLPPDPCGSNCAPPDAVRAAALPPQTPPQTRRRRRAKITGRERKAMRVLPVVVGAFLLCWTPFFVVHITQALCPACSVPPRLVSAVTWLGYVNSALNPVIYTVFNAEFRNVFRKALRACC

[23] = target: T3, D(4) dopamine receptor (Homo sapiens); assay: Displacement of [3H]-methylspiperone from human cloned dopamine D4 receptor expressed in HEK293 cells at 10 '-7 M by liquid scintillation counter; assay type: cell-based
[24] = target: D(3) dopamine receptor (Homo sapiens) (UniProt P35462); assay: Displacement of [3H]-methylspiperone from human cloned dopamine D3 receptor expressed in HEK293 cells at 10 '-6 M by liquid scintillation counter; assay type: cell-based
[25] = target: D(3) dopamine receptor (Homo sapiens) (UniProt P35462); assay: Displacement of [3H]-methylspiperone from human cloned dopamine D3 receptor expressed in HEK293 cells at 10 '-7 M by liquid scintillation counter; assay type: cell-based
[26] = target: D(2) dopamine receptor (Rattus norvegicus, UniProt P61169); assay: Displacement of [3H]-spiperone from rat striatum dopamine D2 receptor by liquid scintillation counter; how it was run: as §2
[27] = Selectivity ratio of compound Ki for rat hippocampus 5-HT1A receptor to human 5HT7 receptor; assay type: tissue-based
How it was run: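 Ratio of Ki values from competition binding: rat hippocampus 5-HT1A with [3H]-8-OH-DPAT versus human 5-HT7 in HEK293 with [3H]-5-CT; Ki by Cheng–Prusoff from 7–9 concentrations in triplicate.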

T1 sequence (P34969 whole entry): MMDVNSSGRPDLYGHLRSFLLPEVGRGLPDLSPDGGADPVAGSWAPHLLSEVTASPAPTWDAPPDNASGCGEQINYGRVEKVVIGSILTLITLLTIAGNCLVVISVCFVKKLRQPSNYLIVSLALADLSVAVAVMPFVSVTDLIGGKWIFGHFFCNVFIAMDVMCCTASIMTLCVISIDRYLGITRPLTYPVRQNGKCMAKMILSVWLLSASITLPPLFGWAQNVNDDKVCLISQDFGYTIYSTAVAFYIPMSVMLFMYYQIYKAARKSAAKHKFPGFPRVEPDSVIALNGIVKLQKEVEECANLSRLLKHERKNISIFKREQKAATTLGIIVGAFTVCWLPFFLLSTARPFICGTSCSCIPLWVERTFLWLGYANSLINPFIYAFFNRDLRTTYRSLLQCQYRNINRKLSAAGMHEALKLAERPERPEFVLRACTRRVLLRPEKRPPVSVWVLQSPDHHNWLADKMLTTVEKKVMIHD
Chain of D(3) dopamine receptor (Homo sapiens) (P35462 whole entry): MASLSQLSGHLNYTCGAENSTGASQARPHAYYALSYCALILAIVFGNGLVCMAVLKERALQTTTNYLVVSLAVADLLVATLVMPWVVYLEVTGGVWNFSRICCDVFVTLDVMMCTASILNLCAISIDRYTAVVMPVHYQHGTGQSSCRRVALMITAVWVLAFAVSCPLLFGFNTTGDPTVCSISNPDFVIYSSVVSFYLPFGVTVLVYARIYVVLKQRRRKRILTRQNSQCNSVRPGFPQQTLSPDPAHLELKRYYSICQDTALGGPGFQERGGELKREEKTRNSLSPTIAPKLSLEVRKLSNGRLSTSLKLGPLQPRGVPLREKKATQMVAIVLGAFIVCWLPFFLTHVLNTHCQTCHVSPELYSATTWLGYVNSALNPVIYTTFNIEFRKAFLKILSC
Chain of 5-hydroxytryptamine receptor 2A (P14842 whole entry): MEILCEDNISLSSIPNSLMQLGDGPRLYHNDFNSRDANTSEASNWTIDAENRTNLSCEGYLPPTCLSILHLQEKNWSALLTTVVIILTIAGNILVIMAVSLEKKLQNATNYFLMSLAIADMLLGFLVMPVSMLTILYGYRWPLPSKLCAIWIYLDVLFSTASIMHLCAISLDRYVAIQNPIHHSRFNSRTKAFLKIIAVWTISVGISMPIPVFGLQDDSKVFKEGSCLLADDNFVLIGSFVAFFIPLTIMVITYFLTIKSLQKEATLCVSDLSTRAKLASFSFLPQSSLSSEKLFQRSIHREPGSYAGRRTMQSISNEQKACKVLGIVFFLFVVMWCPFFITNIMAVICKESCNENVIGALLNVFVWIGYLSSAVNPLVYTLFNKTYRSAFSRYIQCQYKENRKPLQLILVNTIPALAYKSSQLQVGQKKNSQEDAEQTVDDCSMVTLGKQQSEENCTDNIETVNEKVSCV
Chain of 5-hydroxytryptamine receptor 6 (P50406 whole entry): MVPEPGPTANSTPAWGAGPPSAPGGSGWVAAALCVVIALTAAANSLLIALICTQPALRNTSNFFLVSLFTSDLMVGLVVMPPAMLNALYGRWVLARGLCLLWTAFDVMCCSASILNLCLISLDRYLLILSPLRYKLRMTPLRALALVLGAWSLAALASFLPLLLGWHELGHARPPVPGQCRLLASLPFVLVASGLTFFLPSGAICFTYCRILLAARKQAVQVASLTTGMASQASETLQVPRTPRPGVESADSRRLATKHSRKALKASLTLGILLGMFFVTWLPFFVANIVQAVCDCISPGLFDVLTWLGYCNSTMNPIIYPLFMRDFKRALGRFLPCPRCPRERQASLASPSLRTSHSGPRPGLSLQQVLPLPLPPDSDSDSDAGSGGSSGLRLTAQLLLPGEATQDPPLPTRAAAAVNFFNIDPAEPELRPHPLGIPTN
Chain of D(2) dopamine receptor (P61169 whole entry): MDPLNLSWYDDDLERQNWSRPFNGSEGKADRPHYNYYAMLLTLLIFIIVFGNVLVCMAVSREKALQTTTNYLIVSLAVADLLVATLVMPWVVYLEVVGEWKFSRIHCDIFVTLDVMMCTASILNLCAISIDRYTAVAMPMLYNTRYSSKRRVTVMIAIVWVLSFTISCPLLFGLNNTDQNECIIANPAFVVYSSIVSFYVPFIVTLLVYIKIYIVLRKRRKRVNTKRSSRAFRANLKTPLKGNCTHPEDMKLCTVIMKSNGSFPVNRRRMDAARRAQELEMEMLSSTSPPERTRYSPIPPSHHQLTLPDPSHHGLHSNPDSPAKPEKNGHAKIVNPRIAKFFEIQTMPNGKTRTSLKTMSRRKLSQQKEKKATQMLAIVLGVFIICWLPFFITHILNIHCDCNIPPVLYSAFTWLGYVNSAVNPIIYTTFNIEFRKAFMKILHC

pKi [4]: 7.06 | pKi [5]: 6.81 | pKi [6]: 6.68 | pKi [7]: 7.25
Compound: Cl.O=S(=O)(NCCCCN1CCN(c2cccc(Cl)c2)CC1)c1cnc2ccc(Cl)cc2c1
Activity [1]: inactive | Activity [2]: 44% | inhibition [3]: Dose-dependent effect | ED50 [3]: 4.75 mg/kg

Kb [21]: 90 nM | inhibition [22]: 98% | inhibition [23]: 70% | inhibition [24]: 93% | inhibition [25]: 67% | pKi [26]: 7.22 | Ratio Ki [27]: 68 | pKi [4]: 7.33 | pKi [5]: 4.78 | pKi [6]: 5.49 | pKi [7]: 7.23
Compound: Cl.O=S(=O)(c1cncc2ccccc12)N1CCC(CCN2CCN(c3ccc(Cl)cc3)CC2)CC1
Activity [8]: inactive | inhibition [9]: Active | Activity [10]: Active | Activity [11]: Active | Activity [12]: 40.3% | Activity [13]: 32.9% | Activity [14]: 36.4% | Activity [15]: 29.3% | Activity [16]: 19.4% | Activity [17]: 25% | Activity [18]: Active | Activity [19]: Active | inhibition [20]: Dose-dependent effect | ED50 ([20]; read-out: ID50 (the source's name)): 25.5 mg/kg | inhibition [3]: Dose-dependent effect | ED50 [3]: 20.3 mg/kg

Reference: ChEMBL document CHEMBL1949570, “Quinoline- and isoquinoline-sulfonamide derivatives of LCAP as potent CNS multi-receptor-5-HT1A/5-HT2A/5-HT7 and D2/D3/D4-agents: the synthesis and pharmacological evaluation” (Bioorg Med Chem, 2012)
